Source: ChEMBL document CHEMBL1132999, “Synthesis and oral antitumor activity of tetrakis(carboxylato)platinum(IV) complexes” (J Med Chem, 2000)

Tests used:
[1] = Partition coefficient (logP); assay type: physicochemical; conditions: octanol/water
[2] = tested on: Mus musculus; experiment: antitumor activity (survival) by the oral administration of 100 mg/kg scheduled treatment (Q1D x 5) in BDF1 mice inoculated with L1210 leukemia; assay type: functional, organism-based; parameters: dose 100 mg/kg; conditions: at 100 mg/kg
How it was run: (§1)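 BDF1 mice inoculated with L1210 leukaemia and fasted before dosing. Complexes suspended in 0.2 mL 0.5% Tween 80 and given by stomach catheter on days 1-5 (Q1D × 5). Activity expressed as T/C (%), the ratio of mean survival time (days) of treated versus control mice.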

[3] = tested on: L1210; experiment: in vitro antitumor activity (cytotoxicity) against the murine leukemia L1210 cell; assay type: functional, cell-based; conditions: Mus musculus
[4] = tested on: Mus musculus; experiment: antitumor activity (survival) by the oral administration of 150 mg/kg scheduled treatment (Q1D x 5) in BDF1 mice inoculated with L1210 leukemia; toxic; assay type: functional, organism-based; parameters: dose 150 mg/kg; how it was run: as §1
[5] = tested on: Mus musculus; experiment: antitumor activity (survival) by the oral administration of 150 mg/kg scheduled treatment (Q1D x 5) in BDF1 mice inoculated with L1210 leukemia; assay type: functional, organism-based; parameters: dose 150 mg/kg; conditions: at 150 mg/kg; how it was run: as §1

| logP [1] | Substance | ED50 [3] [µM] | T/C [5] [%] | further results |
| --- | --- | --- | --- | --- |
| 1.54 | [Pt(O2CC3H7)4(dach)]dach : trans-(+/-)-1,2-diaminocyclohexane [listing 1 of 2 here] |  |  |  |
|  | [Pt(O2CC3H7)4(dach)]dach : trans-(+/-)-1,2-diaminocyclohexane [listing 2 of 2 here] | 6.2 |  | T/C [2]: 108%; T/C [4]: Toxic |
| 2.54 | [Pt(O2CC4H9)4(dach)]dach : trans-(+/-)-1,2-diaminocyclohexane [listing 1 of 2 here] |  |  |  |
|  | [Pt(O2CC4H9)4(dach)]dach : trans-(+/-)-1,2-diaminocyclohexane [listing 2 of 2 here] | > 50 | 107 |  |
| 3.03 | [Pt(O2CC5H11)4(dach)]dach : trans-(+/-)-1,2-diaminocyclohexane [listing 1 of 2 here] |  |  |  |
|  | [Pt(O2CC5H11)4(dach)]dach : trans-(+/-)-1,2-diaminocyclohexane [listing 2 of 2 here] | > 50 | 98.9 |  |
| -1.59 | [Pt(O2CCH3)4(dach)]dach [listing 1 of 2 here] |  |  |  |
|  | [Pt(O2CCH3)4(dach)]dach [listing 2 of 2 here] | 25.8 | 100 |  |
|  | [Pt(OH)4(dach)]dach | 32.6 | 112 |  |
